ChEMBL document CHEMBL1833926, “Bicyclic heteroaryl inhibitors of stearoyl-CoA desaturase: from systemic to liver-targeting inhibitors” (Bioorg Med Chem Lett, 2011)
Active and inactive are the calls of the source. No cut-off for these calls is given here.

Assays:
[1] = molecular target: T1, Acyl-CoA 6-desaturase (Homo sapiens) (UniProt O95864); assay: Inhibition of delta-6 desaturase
T1 sequence (whole entry): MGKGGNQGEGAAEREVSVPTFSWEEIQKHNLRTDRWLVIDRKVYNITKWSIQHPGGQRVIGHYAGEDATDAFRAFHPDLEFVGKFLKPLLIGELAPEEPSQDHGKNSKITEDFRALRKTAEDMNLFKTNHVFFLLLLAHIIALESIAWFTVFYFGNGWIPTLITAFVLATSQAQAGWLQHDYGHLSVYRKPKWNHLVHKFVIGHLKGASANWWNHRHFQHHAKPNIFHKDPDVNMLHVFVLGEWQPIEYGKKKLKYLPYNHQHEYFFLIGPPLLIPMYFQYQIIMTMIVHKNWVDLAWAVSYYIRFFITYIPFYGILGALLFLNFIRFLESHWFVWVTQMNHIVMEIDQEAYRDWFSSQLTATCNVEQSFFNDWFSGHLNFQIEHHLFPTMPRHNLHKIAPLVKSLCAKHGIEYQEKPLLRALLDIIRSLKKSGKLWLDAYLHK

Stearoyl-CoA desaturase = molecular target: T2, Stearoyl-CoA desaturase (Homo sapiens, UniProt O00767); assay: Inhibition of SCD1 in human HepG2 cells; format: cell-based
T2 sequence (O00767 whole entry): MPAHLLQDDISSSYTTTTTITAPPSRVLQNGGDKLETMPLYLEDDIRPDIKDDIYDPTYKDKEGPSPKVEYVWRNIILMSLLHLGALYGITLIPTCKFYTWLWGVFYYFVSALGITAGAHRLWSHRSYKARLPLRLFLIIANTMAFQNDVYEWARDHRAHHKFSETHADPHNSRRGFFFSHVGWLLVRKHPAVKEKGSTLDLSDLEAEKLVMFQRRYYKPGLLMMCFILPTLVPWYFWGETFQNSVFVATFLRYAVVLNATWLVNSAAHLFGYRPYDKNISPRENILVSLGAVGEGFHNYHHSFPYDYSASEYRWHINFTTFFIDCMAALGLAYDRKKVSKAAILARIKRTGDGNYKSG

[2] = molecular target: Acyl-CoA (8-3)-desaturase (Homo sapiens) (UniProt O60427); assay: Inhibition of delta-5 desaturase
Acyl-CoA (8-3)-desaturase (Homo sapiens), sequence (O60427 whole entry, looked up): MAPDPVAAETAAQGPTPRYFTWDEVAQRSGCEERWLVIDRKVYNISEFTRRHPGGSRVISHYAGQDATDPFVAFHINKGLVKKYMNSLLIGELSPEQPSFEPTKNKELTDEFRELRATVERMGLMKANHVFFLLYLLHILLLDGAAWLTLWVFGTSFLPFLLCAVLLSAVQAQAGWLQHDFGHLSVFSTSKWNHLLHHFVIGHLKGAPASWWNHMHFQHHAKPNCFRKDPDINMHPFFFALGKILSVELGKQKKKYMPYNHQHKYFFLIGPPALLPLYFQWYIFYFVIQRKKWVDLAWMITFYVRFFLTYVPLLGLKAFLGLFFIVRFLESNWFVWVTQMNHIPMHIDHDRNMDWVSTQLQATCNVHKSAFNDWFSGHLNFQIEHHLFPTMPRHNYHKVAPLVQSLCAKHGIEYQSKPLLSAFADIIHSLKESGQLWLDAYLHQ

Acyl-CoA desaturase 1 [3] = molecular target: T3, Acyl-CoA desaturase 1 (Rattus norvegicus, UniProt P07308); assay: Inhibition of rat SCD1 in rat liver microsome
T3 sequence (P07308 whole entry): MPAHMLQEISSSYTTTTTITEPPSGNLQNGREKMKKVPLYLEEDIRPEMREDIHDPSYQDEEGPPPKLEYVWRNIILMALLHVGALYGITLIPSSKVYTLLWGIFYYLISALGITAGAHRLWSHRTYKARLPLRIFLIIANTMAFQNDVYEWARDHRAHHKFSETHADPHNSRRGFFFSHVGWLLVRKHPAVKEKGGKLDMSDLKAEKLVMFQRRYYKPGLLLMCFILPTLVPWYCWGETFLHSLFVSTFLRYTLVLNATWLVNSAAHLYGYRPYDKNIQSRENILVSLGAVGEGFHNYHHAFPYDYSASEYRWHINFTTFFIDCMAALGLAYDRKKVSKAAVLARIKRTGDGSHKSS

[4] = Ratio of drug uptake in liver to adipose tissue in C57BL/6 mouse at 10 mg/kg, po after 6 hrs; format: ADME, organism-based, C57BL6; parameters: dose 10 mg/kg, route oral; conditions: in vivo
In short: (§1)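 Single oral dose of 10 mg/kg in 0.5% methocel given to C57BL6 mice on normal chow. Drug levels measured 6 h post-dose in liver, white adipose, skin and Harderian glands. Liver/tissue fold selectivity taken from these levels.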

[5] = Ratio of drug uptake in liver to skin in C57BL/6 mouse liver at 10 mg/kg, po after 6 hrs; format: ADME, organism-based, C57BL6; parameters: dose 10 mg/kg, route oral; conditions: in vivo; in short: as §1
[6] = Drug uptake in C57BL/6 mouse liver at 10 mg/kg, po after 6 hrs; format: ADME, organism-based, C57BL6; parameters: dose 10 mg/kg, route oral; conditions: read-out: Drug uptake; in short: as §1
[7] = Ratio of drug uptake in liver to harderian glands in C57BL/6 mouse at 10 mg/kg, po after 6 hrs; format: ADME, organism-based, C57BL6; parameters: dose 10 mg/kg, route oral; conditions: in vivo; in short: as §1
HepG2 [8] = assay: Ratio of IC50 for SCD1 in human HepG2 cells to IC50 for rat SCD1; format: cell-based
In short: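 Fold shift computed as hHepG2 whole-cell IC50 over the SCD1-induced rat liver microsomal enzyme IC50.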

HepG2 [9] = assay: Ratio of IC50 for SCD1 in human HepG2 cells to IC50 for SCD1 in rat Hep cells; format: cell-based
In short: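 Fold shift computed as hHepG2 whole-cell IC50 over rat hepatocyte IC50.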

Acyl-CoA desaturase 1 [10] = molecular target: T3, Acyl-CoA desaturase 1; assay: Inhibition of SCD1 in rat Hep cells; format: cell-based
In short: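 Whole-cell SCD1 inhibition measured in rat hepatocytes, which express OATP transporters, in the presence of 10% fetal bovine serum; IC50 determined.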

[11] = Drug uptake in C57BL/6 mouse adipose tissue at 10 mg/kg, po after 6 hrs; format: ADME, organism-based, C57BL6; parameters: dose 10 mg/kg, route oral; conditions: in vivo; in short: as §1
[12] = AUC (0 to 24 hrs) in C57BL/6 mouse at 10 mg/kg, po; format: ADME, organism-based, C57BL6; parameters: time < 24 hr, dose 10 mg/kg, route oral; conditions: whole blood
In short: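 Oral gavage, 10 mg/kg in 0.5% methocel, to C57BL6 mice; whole blood exposure measured over 0–24 h as AUC.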

Mus musculus [13] = assay: Inhibition of SCD1 activity in high carbohydrate diet fed C57BL/6 mouse assessed as reduction in conversion of [1-14C]stearic acid to [1-14C]oleic acid at 60 mg/kg, po after 3 hrs; format: functional, organism-based; parameters: dose 60 mg/kg; conditions: C57BL6
In short: (§2)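 Mouse liver PD assay in C57BL6 mice on a high carbohydrate diet, n = 5/group. Compound given orally in 0.5% methocel. At 1 h, [1-14C]-stearic acid in 60% aqueous PEG 200 given iv. Livers harvested 2 h after tracer. Lipids hydrolyzed; SCD1 activity index = 14C-oleic/14C-stearic acid ratio.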

[14] = Drug uptake in C57BL/6 mouse liver at 60 mg/kg, po after 3 hrs; format: ADME, organism-based, C57BL6; parameters: dose 60 mg/kg, route oral; conditions: read-out: Drug uptake
In short: (§3)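 Drug levels in liver and plasma measured in the mouse liver PD study. C57BL6 mice on a high carbohydrate diet received an oral dose in 0.5% methocel. Samples were taken 3 h post-dose, with livers harvested 2 h after iv [1-14C]-stearic acid tracer.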

[15] = Plasma concentration in C57BL/6 mouse at 60 mg/kg, po after 3 hrs; format: ADME, organism-based, C57BL6; parameters: dose 60 mg/kg, route oral; in short: as §3
[16] = Apparent permeability across pig LLC-PK1 cells; format: ADME, cell-based, Sus scrofa
[17] = Plasma concentration in C57BL/6 mouse at 30 mg/kg, po after 3 hrs; format: ADME, organism-based, C57BL6; parameters: dose 30 mg/kg, route oral; in short: as §3
Mus musculus [18] = assay: Inhibition of SCD1 activity in high carbohydrate diet fed C57BL/6 mouse assessed as reduction in conversion of [1-14C]stearic acid to [1-14C]oleic acid at 30 mg/kg, po after 3 hrs; format: functional; conditions: C57BL6, 3 h; in short: as §2
[19] = Drug uptake in C57BL/6 mouse liver at 30 mg/kg, po after 3 hrs; format: ADME, organism-based, C57BL6; parameters: dose 30 mg/kg, route oral; conditions: read-out: Drug uptake; in short: as §3

SMILES	inhibition [1]	IC50 (Stearoyl-CoA desaturase) [nM]	inhibition [2]	IC50 (Acyl-CoA desaturase 1 [3]) [nM]	other results
Nc1nc2cnc(N3CCC(Oc4cc(F)ccc4Br)CC3)nc2s1	inactive	17	inactive	1	
O=c1[nH]c2cnc(N3CCC(Oc4ccccc4C(F)(F)F)CC3)nc2[nH]1		319		38	Ratio [4]: 3.6; Ratio [5]: 4.4; concentration at 6 h [6]: 24.7 µM; Ratio [7]: 0.8
FC(F)(F)c1ccccc1OC1CCN(c2ncnc3nc[nH]c23)CC1		48		10	
FC(F)(F)c1ccccc1OC1CCN(c2ncnc3[nH]cnc23)CC1	inactive		inactive		
Fc1ccc(Br)c(OC2CCN(c3nc4ccccc4s3)CC2)c1	inactive	10600	inactive	477	
Nc1ncnc2nc(N3CCC(Oc4ccccc4C(F)(F)F)CC3)sc12	inactive		inactive	56	
Fc1ccc(Br)c(OC2CCN(c3ncnc4nc[nH]c34)CC2)c1		< 39		1	
O=c1[nH]ccc2nc(N3CCC(Oc4ccccc4C(F)(F)F)CC3)sc12	inactive	268	inactive	85	
FC(F)(F)c1ccccc1OC1CCN(c2ncc3[nH]cnc3n2)CC1		257		10	
Fc1ccc(Br)c(OC2CCN(c3ncnc4[nH]cnc34)CC2)c1	inactive		inactive		
O=c1[nH]c(CO)nc2nc(N3CCC(Oc4ccccc4C(F)(F)F)CC3)sc12	inactive	16	inactive	2	
O=C(O)COc1nc2cnc(N3CCC(Oc4cc(F)ccc4Br)CC3)nc2s1		53		7	Ratio IC50 (HepG2 [8]): 7; Ratio [4]: 173; Ratio [5]: 403; Ratio [7]: 3; Ratio IC50 (HepG2 [9]): < 1; IC50 (Acyl-CoA desaturase 1 [10]): 348 nM
Oc1nc2cnc(N3CCC(Oc4ccccc4C(F)(F)F)CC3)nc2[nH]1	inactive		inactive		
Cc1nc2nc(N3CCC(Oc4ccccc4C(F)(F)F)CC3)sc2c(=O)[nH]1	inactive	59	inactive	8	Ratio [5]: 7; Drug uptake [11]: Not Active; concentration at 6 h [6]: 21.8 µM; Ratio [7]: 1.1; AUC(0-t) at 24 h [12]: 30 µM·h
O=c1[nH]c(N2CCC(Oc3ccccc3C(F)(F)F)CC2)nc2[nH]cnc12	inactive	378	inactive	97	
O=c1[nH]cnc2nc(N3CCC(Oc4ccccc4C(F)(F)F)CC3)sc12	inactive	29	inactive	7	
Cc1ncc2sc(N3CCC(Oc4ccccc4C(F)(F)F)CC3)nc2n1	inactive	182	inactive	54	
O=C(O)CCc1nc2nc(N3CCC(Oc4cc(F)ccc4Br)CC3)sc2c(=O)[nH]1		24300		266	Ratio IC50 (HepG2 [8]): 91; Ratio [4]: 31; inhibition (Mus musculus [13]): inactive; Ratio [5]: 22; concentration at 3 h [14]: 3.3 µM; concentration at 3 h [15]: 0.2 µM; Papp [16]: 2 ×10⁻⁶ cm/s; Ratio IC50 (HepG2 [9]): 145; IC50 (Acyl-CoA desaturase 1 [10]): 168 nM
FC(F)(F)c1ccccc1OC1CCN(c2ncc3nc[nH]c3n2)CC1	inactive		inactive		
NC(=O)c1cnc(N2CCN(C(=O)c3ccccc3C(F)(F)F)CC2)s1					AUC(0-t) at 24 h [12]: 11 µM·h
Fc1ccc(Br)c(OC2CCN(c3ncc4nc[nH]c4n3)CC2)c1	inactive		inactive		
FC(F)(F)c1ccccc1OC1CCN(c2nc3ncccc3s2)CC1	inactive	755	inactive	83	
Nc1ncnc2[nH]c(N3CCC(Oc4ccccc4C(F)(F)F)CC3)nc12	inactive		inactive		
O=C(O)CNc1nc2cnc(N3CCC(Oc4cc(F)ccc4Br)CC3)nc2s1		168		4	Ratio IC50 (HepG2 [8]): 42; Ratio [4]: 41; concentration at 3 h [17]: 0.2 µM; Ratio [5]: 145; Ratio [7]: 21; inhibition in vivo at 30 mg/kg (Mus musculus [18]): 72%; concentration at 3 h [19]: 4.1 µM; Ratio IC50 (HepG2 [9]): 1; IC50 (Acyl-CoA desaturase 1 [10]): 158 nM
Fc1ccc(Br)c(OC2CCN(c3ncc4[nH]cnc4n3)CC2)c1		47		3	
